The results in this text go back to ChEMBL document CHEMBL2150931, “Design, synthesis, and biological activity of a novel series of human sirtuin-2-selective inhibitors” (J Med Chem, 2012).

Activity calls are given as the source filed them. The rule behind the calls is not given here.

For data set [1], the target named is T1, NAD-dependent protein deacetylase sirtuin-1 (Homo sapiens) (UniProt Q96EB6).
T1 sequence (whole entry): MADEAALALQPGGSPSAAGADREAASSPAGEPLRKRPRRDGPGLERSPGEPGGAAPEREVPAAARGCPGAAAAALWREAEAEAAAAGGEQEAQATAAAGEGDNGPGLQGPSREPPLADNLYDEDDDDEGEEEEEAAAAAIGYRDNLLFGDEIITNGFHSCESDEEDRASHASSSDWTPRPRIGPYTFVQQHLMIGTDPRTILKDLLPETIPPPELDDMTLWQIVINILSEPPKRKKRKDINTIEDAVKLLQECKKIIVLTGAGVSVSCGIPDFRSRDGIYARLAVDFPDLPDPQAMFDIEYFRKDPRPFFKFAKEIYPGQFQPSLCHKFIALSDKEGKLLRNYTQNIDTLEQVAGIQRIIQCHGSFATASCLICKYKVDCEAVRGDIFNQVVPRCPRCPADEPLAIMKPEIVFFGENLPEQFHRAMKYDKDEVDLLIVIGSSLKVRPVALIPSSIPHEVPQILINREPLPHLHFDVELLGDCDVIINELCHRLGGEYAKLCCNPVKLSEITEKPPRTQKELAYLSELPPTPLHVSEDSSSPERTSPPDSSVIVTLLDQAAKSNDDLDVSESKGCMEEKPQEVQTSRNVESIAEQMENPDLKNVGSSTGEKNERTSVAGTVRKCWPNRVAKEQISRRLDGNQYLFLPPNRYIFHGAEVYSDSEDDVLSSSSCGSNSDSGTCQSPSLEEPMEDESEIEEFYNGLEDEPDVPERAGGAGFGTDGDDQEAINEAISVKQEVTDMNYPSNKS
Description: Inhibition of SIRT1 in human HCT116 cells assessed as increase in acetylated p53 at 1 to 10 uM after 8 hrs by Western blot analysis. The class given is cell-based. The note with it: HCT-116. In outline:
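HCT116 cells grown in McCoy's 5A with 10% FBS. 5×10⁵ cells exposed 8 h to compound at 1 or 10 μM, alongside 20 μM etoposide. SDS lysates equalized by Bradford assay and run on 15% SDS-PAGE, then blotted onto nitrocellulose. Blots probed overnight at 4 °C for acetyl-p53, p53, acetyl-α-tubulin and α-tubulin, and detected by ECL. Signal given as acetylated/total protein ratio.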
On the technique in general: Immunoblotting shows a protein as a band on a membrane.

Another data set has as its target Histone deacetylase 2 (Homo sapiens, UniProt Q92769). As to the kind of experiment: Inhibition of HDAC2.
The target in another data set is Histone deacetylase 3 (Homo sapiens, UniProt O15379). As to the kind of experiment: Inhibition of HDAC3.
A further data set addresses Histone deacetylase 4 (Homo sapiens, UniProt P56524). As to the kind of experiment: Inhibition of HDAC4.
Data set [2] concerns the target T2, Protein deacetylase HDAC6 (Homo sapiens, UniProt Q9UBN7).
T2 sequence (Q9UBN7 whole entry): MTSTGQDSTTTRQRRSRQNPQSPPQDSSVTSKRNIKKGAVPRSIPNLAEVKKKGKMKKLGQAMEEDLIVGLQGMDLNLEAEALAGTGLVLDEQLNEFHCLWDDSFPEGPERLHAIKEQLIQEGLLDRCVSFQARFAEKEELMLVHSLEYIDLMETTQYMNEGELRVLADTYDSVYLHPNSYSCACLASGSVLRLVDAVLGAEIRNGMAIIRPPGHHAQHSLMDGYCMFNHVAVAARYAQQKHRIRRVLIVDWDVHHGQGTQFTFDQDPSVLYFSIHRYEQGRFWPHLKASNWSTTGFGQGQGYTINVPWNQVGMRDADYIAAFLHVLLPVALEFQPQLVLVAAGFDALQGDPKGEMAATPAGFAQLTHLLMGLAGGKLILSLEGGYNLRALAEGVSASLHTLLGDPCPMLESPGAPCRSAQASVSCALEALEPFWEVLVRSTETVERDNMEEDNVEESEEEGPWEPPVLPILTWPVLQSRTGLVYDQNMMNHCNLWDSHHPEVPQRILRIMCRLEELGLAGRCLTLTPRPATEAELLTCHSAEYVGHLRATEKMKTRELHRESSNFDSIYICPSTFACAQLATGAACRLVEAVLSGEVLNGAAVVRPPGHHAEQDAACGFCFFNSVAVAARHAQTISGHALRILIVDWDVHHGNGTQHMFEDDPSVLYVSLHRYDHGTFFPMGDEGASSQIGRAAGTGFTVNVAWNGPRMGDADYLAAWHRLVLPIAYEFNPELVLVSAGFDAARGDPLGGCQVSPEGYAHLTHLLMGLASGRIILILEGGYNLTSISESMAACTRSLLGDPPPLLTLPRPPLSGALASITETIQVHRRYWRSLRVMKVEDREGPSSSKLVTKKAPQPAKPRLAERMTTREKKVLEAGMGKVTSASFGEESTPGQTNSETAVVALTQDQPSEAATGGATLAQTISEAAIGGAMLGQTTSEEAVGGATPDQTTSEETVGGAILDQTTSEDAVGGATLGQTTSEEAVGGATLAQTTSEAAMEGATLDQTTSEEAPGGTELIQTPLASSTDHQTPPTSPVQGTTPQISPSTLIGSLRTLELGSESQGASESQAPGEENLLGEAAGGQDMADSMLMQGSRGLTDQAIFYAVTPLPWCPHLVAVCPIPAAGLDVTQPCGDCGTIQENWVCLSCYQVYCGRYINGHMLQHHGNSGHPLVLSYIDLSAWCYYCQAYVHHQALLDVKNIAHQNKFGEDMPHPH
As to the kind of experiment: Inhibition of HDAC6.

The target of a further data set is T3, Histone deacetylase 8 (Homo sapiens, UniProt Q9BY41).
T3 sequence (Q9BY41 whole entry): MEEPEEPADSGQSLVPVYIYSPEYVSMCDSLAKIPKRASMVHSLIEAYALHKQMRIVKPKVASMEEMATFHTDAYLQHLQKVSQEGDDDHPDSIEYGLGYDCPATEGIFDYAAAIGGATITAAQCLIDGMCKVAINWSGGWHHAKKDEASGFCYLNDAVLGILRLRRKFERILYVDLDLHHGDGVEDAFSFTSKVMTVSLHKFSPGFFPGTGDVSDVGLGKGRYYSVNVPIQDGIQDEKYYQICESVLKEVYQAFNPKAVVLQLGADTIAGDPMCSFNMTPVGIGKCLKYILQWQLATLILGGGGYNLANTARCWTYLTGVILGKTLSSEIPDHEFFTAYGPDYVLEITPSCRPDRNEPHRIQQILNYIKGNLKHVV
Description: Inhibition of HDAC8.

Data set [3] in a line: Metabolic stability in human liver microsomes assessed as compound remaining at 0.5 mg after 15 mins. The class given is ADME, Microsome. The settings on record: read-out: Stability. In general terms: Microsomes from liver hold many membrane-bound enzymes, among them those of drug oxidation.

Histone deacetylase 4, sequence (P56524 whole entry): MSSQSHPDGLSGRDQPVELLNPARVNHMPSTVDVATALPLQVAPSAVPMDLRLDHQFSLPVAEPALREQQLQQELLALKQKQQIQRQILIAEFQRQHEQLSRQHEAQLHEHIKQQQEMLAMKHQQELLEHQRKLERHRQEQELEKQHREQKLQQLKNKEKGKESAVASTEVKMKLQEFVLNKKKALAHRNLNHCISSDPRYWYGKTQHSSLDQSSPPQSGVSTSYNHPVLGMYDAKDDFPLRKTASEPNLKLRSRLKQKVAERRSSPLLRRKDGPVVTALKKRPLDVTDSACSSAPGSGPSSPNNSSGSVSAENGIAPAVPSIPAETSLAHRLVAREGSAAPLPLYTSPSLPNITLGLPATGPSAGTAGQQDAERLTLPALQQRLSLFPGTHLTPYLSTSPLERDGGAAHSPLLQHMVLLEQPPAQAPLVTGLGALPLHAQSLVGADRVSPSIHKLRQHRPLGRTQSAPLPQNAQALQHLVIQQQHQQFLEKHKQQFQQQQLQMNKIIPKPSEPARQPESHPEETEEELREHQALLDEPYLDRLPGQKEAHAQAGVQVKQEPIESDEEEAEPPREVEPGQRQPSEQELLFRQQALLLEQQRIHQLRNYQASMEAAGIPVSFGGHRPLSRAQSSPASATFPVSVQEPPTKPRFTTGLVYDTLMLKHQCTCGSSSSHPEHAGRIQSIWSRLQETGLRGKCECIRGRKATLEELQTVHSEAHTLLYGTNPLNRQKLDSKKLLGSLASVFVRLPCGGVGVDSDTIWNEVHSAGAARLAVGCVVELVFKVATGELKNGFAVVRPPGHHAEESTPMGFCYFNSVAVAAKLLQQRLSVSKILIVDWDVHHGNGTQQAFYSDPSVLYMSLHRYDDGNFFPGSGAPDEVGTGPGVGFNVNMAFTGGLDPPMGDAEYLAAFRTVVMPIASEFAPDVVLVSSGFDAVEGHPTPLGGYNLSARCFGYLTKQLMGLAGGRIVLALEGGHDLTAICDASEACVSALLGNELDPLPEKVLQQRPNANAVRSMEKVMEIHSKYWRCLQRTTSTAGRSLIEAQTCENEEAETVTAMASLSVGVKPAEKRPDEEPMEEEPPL
Histone deacetylase 3, sequence (O15379 whole entry): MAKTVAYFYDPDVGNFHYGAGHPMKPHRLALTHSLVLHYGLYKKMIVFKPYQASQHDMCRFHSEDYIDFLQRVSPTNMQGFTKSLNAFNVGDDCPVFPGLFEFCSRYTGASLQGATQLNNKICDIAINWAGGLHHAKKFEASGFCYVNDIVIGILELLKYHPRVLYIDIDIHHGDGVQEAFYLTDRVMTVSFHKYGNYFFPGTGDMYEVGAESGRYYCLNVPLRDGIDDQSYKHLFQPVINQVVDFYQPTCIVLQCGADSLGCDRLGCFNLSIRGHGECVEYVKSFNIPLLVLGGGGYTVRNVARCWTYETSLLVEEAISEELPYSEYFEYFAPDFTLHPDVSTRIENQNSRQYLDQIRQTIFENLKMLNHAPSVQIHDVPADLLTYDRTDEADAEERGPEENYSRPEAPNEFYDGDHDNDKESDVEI
Histone deacetylase 2, sequence (Q92769 whole entry): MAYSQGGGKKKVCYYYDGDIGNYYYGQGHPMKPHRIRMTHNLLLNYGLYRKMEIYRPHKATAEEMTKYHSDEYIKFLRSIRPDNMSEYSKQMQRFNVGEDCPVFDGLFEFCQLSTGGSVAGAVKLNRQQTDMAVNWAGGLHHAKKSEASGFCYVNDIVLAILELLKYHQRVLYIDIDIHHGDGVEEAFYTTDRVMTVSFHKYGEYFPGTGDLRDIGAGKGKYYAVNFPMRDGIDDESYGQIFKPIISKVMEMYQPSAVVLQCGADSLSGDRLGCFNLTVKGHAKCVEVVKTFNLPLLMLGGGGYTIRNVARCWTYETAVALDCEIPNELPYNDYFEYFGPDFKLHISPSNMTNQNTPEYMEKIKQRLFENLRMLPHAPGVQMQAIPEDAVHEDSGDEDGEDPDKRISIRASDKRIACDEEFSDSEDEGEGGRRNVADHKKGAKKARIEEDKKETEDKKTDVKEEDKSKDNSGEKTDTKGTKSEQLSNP

A word on the IC50: it is the point on the concentration scale where inhibition reaches its midpoint. In the case of `NC(=O)c1ccccc1Nc1cccc(OCCc2ccccc2)c1`, the inhibition result in data set [1] was “inactive”. For the same compound, the IC50 (against Histone deacetylase 2; on Histone deacetylase 3; against Histone deacetylase 4; in data set [2]; at Histone deacetylase 8) was greater than 30 µM each time. Further, in data set [3], the remaining at 0.25 h is 64%.
